Results reported in article PMC7274092 (Nature biomedical engineering, 2020).

Key:
[1] = Diffusion-ordered NMR spectroscopy; format: physicochemical; conditions: approximated from DOSY diffusion rate by the Stokes-Einstein relationship
[2] = system: liver and kidney; test: Biocompatibility of CB[7]-PEG in healthy rats; format: in vivo, Sprague Dawley rats; conditions: s.c. 0.2 mg/kg once daily for six weeks, n=4
How it was run: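 Healthy 10-week-old Sprague Dawley rats (n=4) received CB[7]-PEG at 0.2 mg/kg s.c. in PBS (pH 7.4) once daily for six weeks. […] Blood chemistry was run on an automated analyzer from samples taken on days 14, 28 and 42. At endpoint, liver and kidney were collected for single-blinded histopathology.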

[3] = insulin hexamer, for comparison; cited from earlier work

Row | Compound | hydrodynamic radius (Rh) [1] [nm] | other results
1 | CC[C@H](C)[C@H](NC(=O)[C@@H]1CCCN1C(=O)CNC(=O)[C@H](Cc1ccccc1)NC(=O)[C@H](CC(N)=O)NC(=O)[C@H](CC(N)=O)NC(=O)[C@H](CO)NC(=O)[C@H](CO)NC(=O)[C@H](Cc1c[nH]cn1)NC(=O)[C@@H](NC(=O)[C@H](CC(C)C)NC(=O)[C@H](Cc1ccccc1)NC(=O)[C@H](CC(N)=O)NC(=O)[C@H](C)NC(=O)[C@H](CC(C)C)NC(=O)[C@H](CCCNC(=N)N)NC(=O)[C@H](CCC(N)=O)NC(=O)[C@@H](NC(=O)[C@H](C)NC(=O)[C@@H]1CSSC[C@H](NC(=O)[C@@H](N)CCCCN)C(=O)N[C@@H](CC(N)=O)C(=O)N[C@@H]([C@@H](C)O)C(=O)N[C@@H](C)C(=O)N[C@@H]([C@@H](C)O)C(=O)N1)[C@@H](C)O)C(C)C)C(=O)N[C@@H](CC(C)C)C(=O)N1CCC[C@H]1C(=O)N1CCC[C@H]1C(=O)N[C@H](C(=O)N[C@@H](CC(N)=O)C(=O)N[C@H](C(=O)NCC(=O)N[C@@H](CO)C(=O)N[C@@H](CC(N)=O)C(=O)N[C@H](C(=O)N[C@@H](Cc1ccc(O)cc1)C(N)=O)[C@@H](C)O)C(C)C)[C@@H](C)O [pramlintide] | 1.2 | –
2 | cucurbit[7]uril-conjugated polyethylene glycol [CB[7]-PEG] | – | blood chemistry and liver/kidney histopathology vs untreated controls [2]: No differences
3 | insulin aspart | ~2.2 | –
4 | insulin hexamer: hexameric association state of insulin | – | hydrodynamic radius [3]: approximately 2.8 nm
